Reference: ChEMBL document CHEMBL1649102, “Stereochemical survey of digitoxin monosaccharides: new anticancer analogues with enhanced apoptotic activity and growth inhibitory effect on human non-small cell lung cancer cell” (ACS Med Chem Lett, 2011)
pIC50: −log10 of the molar value. Activity calls are given as the source filed them.

Key:
[1] = Growth inhibition of human NCI60 cells; type: functional
Procedure, shortened: (§1)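 NCI-60 cell lines grown in RPMI 1640 with 5% FBS and 2 mM L-glutamine, plated at 5,000–40,000 cells/well and preincubated 24 h. Time-zero plates were TCA-fixed. Drug was given at five concentrations (10-fold or ½-log dilutions from DMSO stock) for 48 h at 37°C. Cells were TCA-fixed, stained with SRB, and read at 515 nm. GI50 is where [(Ti−Tz)/(C−Tz)]×100 = 50.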

NCI-H460 [2] = assay: Growth inhibition of human NCI-H460 cells after 48 hrs by MTT assay; type: functional; conditions: NCI-H460, 48 h
Procedure, shortened: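 NCI-H460 cells in RPMI 1640 with 10% FBS were seeded at 10,000 cells/well for 12 h. Drug was diluted 1000× from DMSO into 1% FBS medium (DMSO <0.1%). Time-course runs used 50 nM; dose–response runs used 48 h exposure. Viability was read by MTT (4 h), with formazan dissolved in DMSO for 45 min and read at 562 nm. Triplicate wells, ≥3 runs (N = 9), two-way ANOVA.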

NCI-H460 [3] = assay: Cytotoxicity against human NCI-H460 cells assessed as cell death at 50 nM after 12 hrs by Hoechst-33342 staining and propidium iodide staining; type: functional, cell-based; conditions: NCI-H460, 12 h
Procedure, shortened: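 NCI-H460 cells were seeded at 50,000 cells/well for 12 h, then exposed 12 h in serum-free medium (DMSO <0.1%). Cells were stained with Hoechst 33342 (10 µg/ml) and propidium iodide (20 µg/ml) for 30 min at 37°C. Condensed or fragmented nuclei were scored by fluorescence microscopy, and apoptotic index = apoptotic/total nuclei ×100. Duplicate wells, ≥3 runs (N = 6).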

EKVX = assay: Growth inhibition of human EKVX cells; type: functional; procedure, shortened: as §1
SK-MEL-28 = assay: Growth inhibition of human SK-MEL-28 cells; type: functional
Procedure, shortened: (§2)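 NCI-60 panel SRB assay. Cells in RPMI 1640 with 5% FBS and 2 mM L-glutamine, plated at 5,000-40,000 cells/well and grown 24 h before dosing; time-zero plates TCA-fixed. Five concentrations (10-fold or ½ log dilutions, from DMSO stock) applied for 48 h at 37°C. TCA fixation (16% final for suspension cells), SRB stain, absorbance 515 nm; GI50 from net protein increase versus control.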

DU-145 = assay: Growth inhibition of human DU145 cells; type: functional; procedure, shortened: as §1
SN12C = assay: Growth inhibition of human SN12C cells; type: functional; procedure, shortened: as §2
CAKI-1 = assay: Growth inhibition of human Caki1 cells; type: functional; procedure, shortened: as §1
NCI/ADR-RES = assay: Growth inhibition of human NCI/ADR-RES cells; type: functional; procedure, shortened: as §1
MDA-MB-231 = assay: Growth inhibition of human MDA-MB-231 cells; type: functional; procedure, shortened: as §1
SK-MEL-2 = assay: Growth inhibition of human SK-MEL-2 cells; type: functional; procedure, shortened: as §1
PC-3 = assay: Growth inhibition of human PC3 cells; type: functional; procedure, shortened: as §1
MDA-N = assay: Growth inhibition of human MDA-N cells; type: functional; procedure, shortened: as §1
SF-295 = assay: Growth inhibition of human SF295 cells; type: functional; procedure, shortened: as §1
SF-268 = assay: Growth inhibition of human SF268 cells; type: functional; procedure, shortened: as §1
NCI-H322M = assay: Growth inhibition of human NCI-H322M cells; type: functional; procedure, shortened: as §1
RXF 393 = assay: Growth inhibition of human RXF393 cells; type: functional; procedure, shortened: as §1
HCT-15 = assay: Growth inhibition of human HCT15 cells; type: functional; procedure, shortened: as §1
OVCAR-3 = assay: Growth inhibition of human OVCAR3 cells; type: functional; procedure, shortened: as §1
MOLT-4 = assay: Growth inhibition of human MOLT4 cells; type: functional; procedure, shortened: as §1
HT-29 = assay: Growth inhibition of human HT-29 cells; type: functional; procedure, shortened: as §1
M14 = assay: Growth inhibition of human M14 cells; type: functional; procedure, shortened: as §1
UACC-257 = assay: Growth inhibition of human UACC257 cells; type: functional; procedure, shortened: as §2
COLO 205 = assay: Growth inhibition of human COLO205 cells; type: functional; procedure, shortened: as §1
HOP-92 = assay: Growth inhibition of human HOP92 cells; type: functional; procedure, shortened: as §1
HOP-62 = assay: Growth inhibition of human HOP62 cells; type: functional; procedure, shortened: as §1
UO-31 = assay: Growth inhibition of human UO31 cells; type: functional; procedure, shortened: as §2
[4] = Growth inhibition of human Hs 578T cells; type: functional; procedure, shortened: as §1
A498 = assay: Growth inhibition of human A498 cells; type: functional; procedure, shortened: as §1
SNB-19 = assay: Growth inhibition of human SNB19 cells; type: functional; procedure, shortened: as §2
NCI-H460 [5] = assay: Induction of apoptosis human NCI-H460 cells assessed as cellular degradation at 50 nM after 12 hrs by Hoechst-33342 staining; type: functional
Procedure, shortened: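 NCI-H460 seeded 50,000 cells/well for 12 h, then exposed 12 h in serum-free medium (DMSO <0.1%). Stained 30 min at 37°C with 10 µg/ml Hoechst 33342 plus 20 µg/ml propidium iodide. Condensed or fragmented nuclei scored by fluorescence microscopy; apoptotic index = apoptotic/total nuclei ×100. 2 replicate wells, ≥3 runs (N = 6).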

NCI-H226 = assay: Growth inhibition of human NCI-H226 cells; type: functional; procedure, shortened: as §1
BT-549 = assay: Growth inhibition of human BT549 cells; type: functional; procedure, shortened: as §1
MCF7 = assay: Growth inhibition of human MCF7 cells; type: functional; procedure, shortened: as §1
SK-OV-3 = assay: Growth inhibition of human SKOV3 cells; type: functional; procedure, shortened: as §2
IGROV-1 = assay: Growth inhibition of human IGROV1 cells; type: functional; procedure, shortened: as §1
OVCAR-4 = assay: Growth inhibition of human OVCAR4 cells; type: functional; procedure, shortened: as §1
U-251 = assay: Growth inhibition of human U251 cells; type: functional; procedure, shortened: as §2
UACC-62 = assay: Growth inhibition of human UACC62 cells; type: functional; procedure, shortened: as §2
K562 = assay: Growth inhibition of human K562 cells; type: functional; procedure, shortened: as §1
HCT-116 = assay: Growth inhibition of human HCT116 cells; type: functional; procedure, shortened: as §1
TK-10 = assay: Growth inhibition of human TK10 cells; type: functional; procedure, shortened: as §2
SNB-75 = assay: Growth inhibition of human SNB75 cells; type: functional; procedure, shortened: as §2
SK-MEL-5 = assay: Growth inhibition of human SK-MEL-5 cells; type: functional; procedure, shortened: as §2
786-0 = assay: Growth inhibition of human 786-0 cells; type: functional; procedure, shortened: as §1
KM12 = assay: Growth inhibition of human KM12 cells; type: functional; procedure, shortened: as §1
NCI-H23 = assay: Growth inhibition of human NCI-H23 cells; type: functional; procedure, shortened: as §1
LOX IMVI = assay: Growth inhibition of human LOXIMVI cells; type: functional; procedure, shortened: as §1
NCI-H460 [6] = assay: Growth inhibition of human NCI-H460 cells; type: functional; procedure, shortened: as §1
CCRF-CEM = assay: Growth inhibition of human CCRF-CEM cells; type: functional; procedure, shortened: as §1
SR = assay: Growth inhibition of human SR cells; type: functional; procedure, shortened: as §2
OVCAR-5 = assay: Growth inhibition of human OVCAR5 cells; type: functional; procedure, shortened: as §1
[7] = Growth inhibition of human […] cells; type: functional; procedure, shortened: as §1
SF-539 = assay: Growth inhibition of human SF539 cells; type: functional; procedure, shortened: as §1
HL-60(TB) = assay: Growth inhibition of human HL-60(TB) cells; type: functional; procedure, shortened: as §1
NCI-H522 = assay: Growth inhibition of human NCI-H522 cells; type: functional; procedure, shortened: as §1
ACHN = assay: Growth inhibition of human ACHN cells; type: functional; procedure, shortened: as §1
A549 = assay: Growth inhibition of human A549 cells; type: functional; procedure, shortened: as §1
OVCAR-8 = assay: Growth inhibition of human OVCAR8 cells; type: functional; procedure, shortened: as §1
MDA-MB-435 = assay: Growth inhibition of human MDA-MB-435 cells; type: functional; procedure, shortened: as §1
T47D = assay: Growth inhibition of human T47D cells; type: functional; procedure, shortened: as §2
SW-620 = assay: Growth inhibition of human SW620 cells; type: functional; procedure, shortened: as §2
HCC 2998 = assay: Growth inhibition of human HCC2998 cells; type: functional; procedure, shortened: as §1
Malme-3M = assay: Growth inhibition of human MALME-3M cells; type: functional; procedure, shortened: as §1

C[C@@H]1O[C@@H](O[C@H]2CC[C@@]3(C)[C@H](CC[C@@H]4[C@@H]3CC[C@]3(C)[C@@H](C5=CC(=O)OC5)CC[C@]43O)C2)C=C[C@H]1O
1 nM: GI50 [1]

C[C@H]1O[C@@H](O[C@H]2[C@@H](O)C[C@H](O[C@H]3[C@@H](O)C[C@H](O[C@H]4CC[C@@]5(C)[C@H](CC[C@@H]6[C@@H]5CC[C@]5(C)[C@@H](C7=CC(=O)OC7)CC[C@]65O)C4)O[C@@H]3C)O[C@@H]2C)C[C@H](O)[C@@H]1O [DIGITOXIN]
6.45: pIC50 (NCI-H460 [3])
10.7 nM: GI50 (NCI-H460 [2])

C[C@@H]1O[C@@H](O[C@H]2CC[C@@]3(C)[C@H](CC[C@@H]4[C@@H]3CC[C@]3(C)[C@@H](C5=CC(=O)OC5)CC[C@]43O)C2)[C@H](O)[C@H](O)[C@H]1O
active: Activity (NCI-H460 [5])
1 nM: GI50 [1]
7.33: pIC50 (NCI-H460 [3])
45.8%: Activity (NCI-H460 [5]; record 2)
< 10 nM: GI50 (EKVX) | GI50 (SK-MEL-28) | GI50 (DU-145) | GI50 (SN12C) | GI50 (CAKI-1) | GI50 (NCI/ADR-RES) | GI50 (MDA-MB-231) | GI50 (SK-MEL-2) | GI50 (PC-3) | GI50 (MDA-N) | GI50 (SF-295) | GI50 (SF-268) | GI50 (NCI-H322M) | GI50 (RXF 393) | GI50 (HCT-15) | GI50 (OVCAR-3) | GI50 (MOLT-4) | GI50 (HT-29) | GI50 (M14) | GI50 (UACC-257) | GI50 (COLO 205) | GI50 (HOP-92) | GI50 (HOP-62) | GI50 (UO-31) | GI50 [4] | GI50 (A498) | GI50 (SNB-19) | GI50 (NCI-H226) | GI50 (BT-549) | GI50 (MCF7) | GI50 (SK-OV-3) | GI50 (IGROV-1) | GI50 (OVCAR-4) | GI50 (U-251) | GI50 (UACC-62) | GI50 (K562) | GI50 (HCT-116) | GI50 (TK-10) | GI50 (SNB-75) | GI50 (SK-MEL-5) | GI50 (786-0) | GI50 (KM12) | GI50 (NCI-H23) | GI50 (LOX IMVI) | GI50 (NCI-H460 [6]) | GI50 (CCRF-CEM) | GI50 (SR) | GI50 (OVCAR-5) | GI50 [7] | GI50 (SF-539) | GI50 (HL-60(TB)) | GI50 (NCI-H522) | GI50 (ACHN) | GI50 (A549) | GI50 (OVCAR-8) | GI50 (MDA-MB-435) | GI50 (T47D) | GI50 (SW-620) | GI50 (HCC 2998) | GI50 (Malme-3M)

C[C@H]1O[C@@H](O[C@H]2[C@@H](O)C[C@H](O[C@H]3CC[C@@]4(C)[C@H](CC[C@@H]5[C@@H]4CC[C@]4(C)[C@@H](C6=CC(=O)OC6)CC[C@]54O)C3)O[C@@H]2C)C[C@H](O)[C@@H]1O
50 nM: GI50 [1]

C[C@@H]1O[C@@H](O[C@H]2CC[C@@]3(C)[C@H](CC[C@@H]4[C@@H]3CC[C@]3(C)[C@@H](C5=CC(=O)OC5)CC[C@]43O)C2)CC[C@H]1O [RAMNODIGIN]
active: growth inhibition (GI) (DU-145) | growth inhibition (GI) (SN12C) | growth inhibition (GI) (CAKI-1) | growth inhibition (GI) (RXF 393) | growth inhibition (GI) (OVCAR-3) | growth inhibition (GI) (MOLT-4) | growth inhibition (GI) (UO-31) | growth inhibition (GI) (A498) | growth inhibition (GI) (HCT-116) | growth inhibition (GI) (TK-10) | growth inhibition (GI) (786-0) | growth inhibition (GI) (NCI-H460 [6]) | growth inhibition (GI) (ACHN) | growth inhibition (GI) (A549) | growth inhibition (GI) (OVCAR-8)
7.25: pIC50 (NCI-H460 [3])
2.2 nM: GI50 (NCI-H460 [2])
33%: Activity (NCI-H460 [5])
12 nM: GI50 [1]
